Measurements reported in ChEMBL document CHEMBL1123757, “Selective thromboxane synthetase inhibitors and antihypertensive agents. New derivatives of 4-hydrazino-5H-pyridazino[4,5-b]indole, 4-hydrazinopyridazino[4,5-a]indole, and related compounds” (J Med Chem, 1987).

Key:
Cavia porcellus [1] = test: Effect on thromboxane synthetase activity on ex vivo platelet aggregation induced by PGE-2 at 50 mg/kg expressed as percent increase; type: functional
Procedure, shortened: (§1)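 Fasted male or female guinea pigs (250–300 g, five per group) dosed orally in normal saline or saline with 0.2% (carboxymethyl)cellulose/1.0% Tween 80; controls given vehicle. Under ether, cardiac blood collected into 3.8% citrate. PRP adjusted to […] and aggregation induced by ADP (second wave) or AA, read by absorbance aggregometry. PGE2 and TXB2 measured by RIA.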

Cavia porcellus [2] = test: Effect on thromboxane synthetase activity on ex vivo platelet aggregation induced by PGE-2 at 100 mg/kg expressed as percent increase; type: functional; procedure, shortened: as §1
[3] = Effect on thromboxane synthetase activity on in vitro platelet aggregation induced by AA at 10e -5 M expressed as percent increase in PGE-2; type: functional, Homo sapiens
Procedure, shortened: (§2)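 Human citrated PRP adjusted to 200 000 […], compound at 10^-5 M final in saline/10% ethylene glycol, incubated at 37 °C. Aggregation induced with arachidonic acid 0.6 mM and read by Born absorbance aggregometry. PGE2 and TXB2 in the aggregated samples measured by radioimmunoassay. n = 5.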

[4] = Effect on PGI-2 release from rat aortic tissue at a final concentration of 10e -4 for an incubation time of 10 minutes; type: functional
Procedure, shortened: (§3)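 Female Wistar rats (200–220 g) received heparin 200 IU/kg ip and were killed 10 min later. Aortic pieces of about 25 mm² were washed in ice-cold oxygenated Krebs–Henseleit buffer, then incubated in 1 mL buffer at 37 °C. Compound at 10^-4 M final was added 10 min before tissue transfer. PGI2 release was read as antiaggregatory activity of the incubate on ADP (2×10^-6 M)-induced human PRP aggregation and by 6-keto-PGF1α RIA. n = 4.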

[5] = Effect on PGI-2 release from rat aortic tissue at a final concentration of 10e -4 for an incubation time of 25 minutes; type: functional; procedure, shortened: as §3
[6] = Effect on PGI-2 release from rat aortic tissue at a final concentration of 10e -4 for an incubation time of 30 minutes; type: functional; procedure, shortened: as §3
[7] = Effect on PGI-2 release from rat aortic tissue at a final concentration of 10e -4 for an incubation time of 35 minutes; type: functional; procedure, shortened: as §3
[8] = molecular target: T1, Thromboxane-A synthase (Homo sapiens) (UniProt P24557); test: Effect on thromboxane synthetase activity on ex vivo platelet aggregation induced by TXB2 at 100 mg/kg expressed as percent increase; type: functional, organism-based; set-up: dose 100 mg/kg; settings: Cavia porcellus; procedure, shortened: as §1
T1 sequence (whole entry): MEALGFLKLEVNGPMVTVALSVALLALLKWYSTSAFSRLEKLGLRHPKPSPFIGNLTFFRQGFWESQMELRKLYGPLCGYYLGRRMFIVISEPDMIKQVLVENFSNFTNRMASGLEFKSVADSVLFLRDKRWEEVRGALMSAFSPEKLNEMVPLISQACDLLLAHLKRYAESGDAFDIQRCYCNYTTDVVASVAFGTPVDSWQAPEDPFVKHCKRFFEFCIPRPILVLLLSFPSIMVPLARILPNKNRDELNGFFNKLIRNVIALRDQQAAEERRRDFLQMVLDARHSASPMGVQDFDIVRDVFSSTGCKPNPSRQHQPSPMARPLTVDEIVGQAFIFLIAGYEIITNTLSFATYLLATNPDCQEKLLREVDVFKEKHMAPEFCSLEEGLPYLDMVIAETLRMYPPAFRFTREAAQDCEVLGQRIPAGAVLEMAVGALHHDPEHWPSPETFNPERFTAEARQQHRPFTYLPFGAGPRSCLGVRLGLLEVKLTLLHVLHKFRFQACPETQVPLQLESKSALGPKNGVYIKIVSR

[9] = molecular target: T1, Thromboxane-A synthase (Homo sapiens); test: Effect on thromboxane synthetase activity on ex vivo platelet aggregation induced by TXB2 at 50 mg/kg expressed as percent increase; type: functional, organism-based; set-up: dose 50 mg/kg; settings: Cavia porcellus; procedure, shortened: as §1
[10] = molecular target: T1, Thromboxane-A synthase (Homo sapiens); test: Effect on thromboxane synthetase activity on in vitro platelet aggregation induced by AA at 10e -5 M expressed as percent […] in TXB2; type: functional; procedure, shortened: as §2

SMILES: CC(=O)Oc1ccccc1C(=O)O [ASPIRIN]
- Increase (Cavia porcellus [1]): 0%
- Increase (Cavia porcellus [2]): 0%
- Increase [3]: 0%
- Inhibition [4]: 80%
- Inhibition [5]: 80%
- Inhibition [6]: 80%
- Inhibition [7]: 80%
- inhibition [8]: 100%
- inhibition [9]: 100%
- inhibition [10]: 100%
